Laboratory results: ChEMBL document CHEMBL3608272, “Design, synthesis and anticancer properties of novel oxa/azaspiro[4,5]trienones as potent apoptosis inducers through mitochondrial disruption” (2015)

Experiments:
Assay type in all cases: functional
[1] = system: HepG2; assay: Anti-proliferative activity against human HepG2 cells incubated for 48 hrs by SRB assay; details: HepG2, 48 h
How it was run: (§1)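 SRB assay. Cells in DMEM with 10% FBS were seeded and grown 24 h at 37 °C in CO2. Compounds were diluted from a 10 mM DMSO stock to 1, 5 and 10 µM, with DMSO at most 0.1%, and exposed 48 h. Cells were fixed with 10% TCA for 60 min at 4 °C and stained 20 min at room temperature with 0.4% SRB in 1% acetic acid. Dye was eluted with 10 mM trizma base and absorbance read at 540 nm. Run in triplicate; GI50 given as mean ± SD of three determinations.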

[2] = system: DU-145; assay: Anti-proliferative activity against human DU145 cells incubated for 48 hrs by SRB assay; details: DU-145, 48 h; how it was run: as §1
[3] = system: A549; assay: Anti-proliferative activity against human A549 cells incubated for 48 hrs by SRB assay; details: A549, 48 h
[4] = system: MCF7; assay: Anti-proliferative activity against human MCF7 cells incubated for 48 hrs by SRB assay; details: MCF7, 48 h; how it was run: as §1

| SMILES | GI50 [1] | GI50 [2] | GI50 [3] | GI50 [4] |
| --- | --- | --- | --- | --- |
| CN1C(=O)C(c2ccoc2)=C(c2ccccc2)C12C=CC(=O)C=C2 | 62.8 µM | 91.2 µM | 126 µM | 52.7 µM |
| CN1C(=O)C(c2ccc(C=O)cc2)=C(c2ccccc2)C12C=CC(=O)C=C2 | 12.7 µM | 18.2 µM | 36.2 µM | 11.1 µM |
| O=Cc1ccc(C2=C(c3ccccc3)C3(C=CC(=O)C=C3)OC2=O)s1 | 2.6 µM | 4 µM | 4.6 µM | 3.4 µM |
| COc1ccc(C2=C(c3ccccc3)C3(C=CC(=O)C=C3)N(C)C2=O)c(OC)c1 | 69.1 µM | 62.7 µM | 101 µM | 71.7 µM |
| CN1C(=O)C(c2cccc(Cl)c2Cl)=C(c2ccccc2)C12C=CC(=O)C=C2 | 10.5 µM | 14 µM | 27.6 µM | 9.9 µM |
| O=C1C=CC2(C=C1)OC(=O)C(c1ccc(O)cc1)=C2c1ccccc1 | 3.5 µM | 2.7 µM | 6.2 µM | 3.4 µM |
| CSc1ccc(C2=C(c3ccccc3)C3(C=CC(=O)C=C3)N(C)C2=O)cc1 | 18.7 µM | 26.4 µM | 50.4 µM | 15.8 µM |
| COc1ccc(C2=C(c3ccccc3)C3(C=CC(=O)C=C3)OC2=O)cc1 | 3.4 µM | 4.1 µM | 7.3 µM | 1.8 µM |
| COc1ccc(C2=C(c3ccccc3)C3(C=CC(=O)C=C3)N(C)C2=O)cc1 | 61.7 µM | 55.7 µM | 98 µM | 45.4 µM |
| COc1cccc2c1C(=O)c1c(O)c3c(c(O)c1C2=O)C[C@@](O)(C(=O)CO)C[C@@H]3O[C@H]1C[C@H](N)[C@H](O)[C@H](C)O1 [DOXORUBICIN] | 1.4 µM | 0.95 µM | 1.9 µM | 1.6 µM |
| CN1C(=O)C(c2ccc(C(F)(F)F)cc2)=C(c2ccccc2)C12C=CC(=O)C=C2 | 13.7 µM | 17.6 µM | 30.3 µM | 8.1 µM |
| CN1C(=O)C(c2cc3ccccc3s2)=C(c2ccccc2)C12C=CC(=O)C=C2 | 7.2 µM | 9 µM | 18.8 µM | 4.2 µM |
| CN1C(=O)C(c2ccc3c(c2)OCO3)=C(c2ccccc2)C12C=CC(=O)C=C2 | 19.6 µM | 16.3 µM | 30.2 µM | 6.7 µM |
